Laboratory results published in BindingDB's records for doi:10.1021/jm00148a007 (1985).

Legend:
Histamine H2 receptor [1] = target: T1, Histamine H2 receptor (Cavia porcellus, UniProt P47747); experiment: Antagonistic activity against H2 receptor in guinea pig was evaluated
How it was run: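 Isolated guinea pig atrium preparation loaded with 400-mg tension, with propranolol (0.5 μM) present throughout. Histamine concentration-response curves were run with and without several antagonist concentrations (B). The dose ratio x was taken from histamine concentrations giving half-maximal responses. K_B was calculated as B/(x − 1), and pA2 = −log K_B.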

Histamine H2 receptor [2] = target: T1, Histamine H2 receptor; experiment: Antagonistic activity against H2 receptor in guinea pig.

T1 sequence (P47747 whole entry): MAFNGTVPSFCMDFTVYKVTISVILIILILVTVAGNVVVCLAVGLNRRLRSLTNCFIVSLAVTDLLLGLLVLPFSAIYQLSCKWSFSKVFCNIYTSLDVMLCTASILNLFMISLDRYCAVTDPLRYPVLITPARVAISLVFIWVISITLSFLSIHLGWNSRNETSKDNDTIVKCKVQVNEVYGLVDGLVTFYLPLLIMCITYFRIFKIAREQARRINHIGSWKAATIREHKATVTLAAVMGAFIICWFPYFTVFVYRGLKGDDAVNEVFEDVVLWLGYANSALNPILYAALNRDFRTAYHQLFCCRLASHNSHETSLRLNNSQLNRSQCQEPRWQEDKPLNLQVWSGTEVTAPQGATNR

## CSC(=NCCSCc1[nH]cnc1C)NCCCc1cnc[nH]1
Histamine H2 receptor [1]
  Kd: 17.8 µM

## Cc1nc[nH]c1CSCCNC(=N)NCCCc1cn(C)cn1
Histamine H2 receptor [2]
  Kd: 1.58 µM
